Screens from PubChem.
The list is not random: actives were taken first. Their share in the collection is about 2.3%.
DENV2 CPE – inhibitors of DENV2 cytopathic effect. 350,000 tested, 1.7% active. CPE inhibition, % at 9.99 µM. DENV2-infected cells, cytopathic effect rescue, plate reader; in the data active = CPE inhibition above about 20%, passing the limit was not always enough; tested in BHK-21 cells;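 also: 0% = median of neutral control wells and 100% = median of positive control wells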
Cneo AK release – causes C. neoformans cell lysis. adenylate kinase release luminescence, 4 h; normalised: neutral wells 0, clomiphene wells 100. lysis activity, % at 15 µM. 360,000 tested, 0.2% active. AID 651654;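 active = mean lysis activity across replicates of at least 80%, whatever share of replicates individually reach that level; inactive = mean lysis activity below 80%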
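Assay system: C. neoformans cells. Amount: yeast cell density of 5 × 10^6 cells/mL. Technique: AK luminescence. Buffer or medium: YPD. Times: static 4 h at 37 °C with compound, 1 h detection. Dosing: single-point compound dose. Read-out: lysis from increased AK signal.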
PDI inh – PDI (human) enzyme inhibition. P07237. PDI insulin aggregation turbidity, A650, 90 min. inhibition, % at 10 µM. 350,000 tested, 0.052% active. AID 588391;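 active = mean inhibition across replicates of 30% or more, whatever share of single replicates reach that level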
Statin myotox sup – suppression of simvastatin myotoxicity | 330,000 tested, 0.78% active | rescue of ATP level, % at 7.49 µM | C2C12 myotubes + simvastatin, ATP luminescence, 48 h; scaled: DMSO 0, geranylgeraniol control 100;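 active = mean ATP rescue above about 67%, or every replicate alone reaching that limit, limit read from the data, passing the limit was not always enough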;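 also: myotubes were challenged with 10 µM simvastatin during compound exposure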
ERp5 block – blocks human ERp5 reductase activity on insulin; ERp5 insulin aggregation, absorbance 650 nm, 90 min; inhibition, % at 9.99 µM; 350,000 tested, 0.05% active; AID 651711;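 active = mean replicate inhibition above about 25%, with every replicate also reaching it, limit read from the data, passing the limit was not always enough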
Target sequence (Q15084 whole entry, looked up): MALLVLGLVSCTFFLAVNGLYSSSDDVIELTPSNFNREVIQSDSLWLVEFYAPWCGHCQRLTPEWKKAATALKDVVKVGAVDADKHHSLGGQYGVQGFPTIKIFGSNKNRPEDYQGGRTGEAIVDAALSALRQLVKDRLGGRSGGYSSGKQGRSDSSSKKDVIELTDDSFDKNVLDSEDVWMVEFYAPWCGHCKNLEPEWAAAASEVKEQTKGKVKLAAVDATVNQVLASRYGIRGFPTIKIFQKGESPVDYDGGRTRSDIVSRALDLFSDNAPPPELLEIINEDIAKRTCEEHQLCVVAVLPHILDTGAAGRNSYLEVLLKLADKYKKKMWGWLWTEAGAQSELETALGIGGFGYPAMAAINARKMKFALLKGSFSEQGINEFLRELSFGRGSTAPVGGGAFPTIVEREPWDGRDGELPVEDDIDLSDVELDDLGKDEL
CFTR F508del cor – CFTR F508del correction in bronchial cells | CFBE cells, YFP halide quenching; stimulated with forskolin plus potentiator P3; % fluorescence drop versus neutral controls | activity (quench increase), % at 7.58 µM | 350,000 tested, 0.36% active;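 active = mean added fluorescence quench of at least 8% versus neutral control, with both replicates also reaching 8%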;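 also: cells transiently co-express mutant CFTR-F508del with the halide-sensitive YFP; corrector assay measuring rescue of mutant channel to the surface after 24 h compound exposure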
* hit, by the source's call; ? = inconclusive; nt = not tested or not shown; ! = a repeat was not active.

SMILES	DENV2 CPE	Cneo AK release	PDI inh	Statin myotox sup	ERp5 block	CFTR F508del cor
Cc1ccc(S(=O)(=O)NC(=O)C2(C)CCN2C(=O)Cc2cccs2)cc1 (stereo not given)	49.5*	-0.3	10.2	1.1	3.3	3.8
CC(C)Oc1ncnc2c1[nH]c1ccccc12	6.2	-5.1	6.5	nt	3.6	10.0*
COc1ccc(S(=O)(=O)Nc2ccc3c(c2)C(=O)N([C@H](C)CO)C[C@H](C)[C@H](CN(C)S(=O)(=O)c2c(C)noc2C)OCCCC[C@H](C)O3)cc1	-15.8	5.8	nt	nt	7.4	1.4
COc1ccc(OC)c(C(c2nnnn2Cc2ccccc2)N2CCN(C3CCCCC3)CC2)c1 (stereo not given)	nt	5.1	-3.5	121.4*	nt	nt
C[C@@H]1CN([C@@H](C)CO)C(=O)c2cc(NC(=O)CCCCCC(=O)Nc3ccccc3N)ccc2O[C@@H]1CN(C)C(=O)Nc1ccc(C(F)(F)F)cc1	-1.5	57.0	nt	68.2*	9.4	-2.2
O=C(Nc1cccc(S(=O)(=O)N2CCCCCC2)c1)c1ccc2ccccc2n1	21.6*	-0.7	-3.1	nt	4.0	nt
C[C@H](CO)N1C[C@H](C)[C@@H](CN(C)C(=O)Nc2cccc3ccccc23)Oc2c(NC(=O)c3ccncc3)cccc2C1=O	-8.0	0.7	nt	5.9	-4.7	1.3
CCCn1c(N)c(C(=O)CN(C)CC(=O)Nc2cc(C)ccc2C)c(=O)[nH]c1=O	51.1*	1.0	-2.7	-4.3	1.2	-2.7
O=C1NC(Cc2ccc(O)cc2)c2nc3ccccc3c(=O)n2-c2cc(Cl)ccc21 (stereo not given)	-4.8	nt	nt	nt	-4.5	0.2
COCC(=O)N1CC2(CN(Cc3ccccc3)C2)c2c([nH]c3cc(OC)ccc23)[C@H]1CO	?	nt	nt	nt	7.4	1.7
Cc1c(OC(C)C(=O)NCC2CCC(C(=O)O)CC2)ccc2c3c(c(=O)oc12)CCCC3 (stereo not given)	-5.3	4.0	2.0	94.5*	3.3	-1.6
CCC(=O)N1CC(=O)N2[C@H](C1)[C@H](c1ccc(-c3ccccc3F)cc1)[C@@H]2CO	10.3	nt	nt	nt	-7.2	-3.3
Cc1ccc(CNC(=O)COC(=O)c2c(C)noc2C)cc1	nt	-1.3	13.7	-0.8	nt	nt
CCOC(=O)Cn1c(Br)nc2c1c(=O)[nH]c(=O)n2C	nt	2.3	1.9	-3.4	nt	nt
C[C@H](CO)N1C[C@H](C)[C@@H](CN(C)Cc2ccccc2C(=O)O)Oc2ncc(C#CC3CC3)cc2C1=O	-1.5	51.8	nt	1.2	9.1	4.4
O=C(c1cccc(F)c1)N1C[C@@H]2[C@H](c3ccccc31)[C@@H](CO)N2C(=O)C1CCCC1	-4.3	-4.3	nt	4.0	-3.3	3.8
COc1ccc(Nc2c3c(nc4ccccc24)CCCC3)cc1OC	3.6	nt	-10.5	nt	-1.4	0.8
Nc1[nH]c(C(=O)c2ccccc2)c(-c2ccc(Br)cc2)c1C(=O)NCCc1c[nH]c2ccccc12	18.4	nt	nt	nt	-6.8	-0.5
CN(C(=O)CSCC(=O)Nc1ccc(Cl)cc1)C1CCCCC1	62.2*	-0.5	0.2	24.3	1.0	3.0
Cc1cccc(N=c2oc3cc(O)ccc3cc2C(N)=O)c1	nt	0.1	-2.8	118.3*	nt	nt
COCC(=O)N(C)C[C@@H]1Oc2ncc(C#CC3(O)CCCC3)cc2C(=O)N([C@@H](C)CO)C[C@@H]1C	-5.1	0.9	nt	16.3	-1.7	1.0
Cc1noc(C)c1S(=O)(=O)Nc1ccc2c(c1)CC(=O)N([C@H](C)CO)C[C@H](C)[C@H](CN(C)Cc1ccc3c(c1)OCO3)O2	51.1*	0.2	nt	6.4	-13.9	-2.5
COc1ccc(NC(=O)N(C)C[C@H]2OCCCC[C@H](C)Oc3ccc(NC(=O)c4ccccc4)cc3C(=O)N([C@@H](C)CO)C[C@@H]2C)cc1	-12.8	-11.3	nt	nt	-2.9	-1.4
O=C(COC(=O)c1ccc(Br)o1)Nc1ccc2c(c1)OCCO2	9.5	-3.2	-10.6	6.7	2.8	0.7
